From ChEMBL document CHEMBL4219082, “2-Arylthio-5-iodo pyrimidine derivatives as non-nucleoside HBV polymerase inhibitors” (Bioorg Med Chem, 2018)
The source made the active and inactive calls. No cut-off for these calls is given here.

Assays:
Hepatitis B virus [1] = experiment: Antiviral activity against HBV infected in human HepG2.2.15 cells assessed as inhibition of viral DNA levels at 10 uM after […] by qRT-PCR analysis; type: functional, organism-based
Outline: (§1)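 HepG2.2.15 cells were seeded at 2×10^5 cells/mL and exposed to compound 24 h later. Compound-containing medium was renewed at 72 h and cells were kept another 72 h. After a PBS wash, intracellular HBV DNA was extracted from lysates and quantified by qRT-PCR. Line 1 gives the 50% inhibitory concentration; lines 2 and 3 test single concentrations of 10 µM and 20 µM.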

Duck hepatitis B virus [2] = experiment: Inhibition of DHBV DNA polymerase derived from infected duckling liver assessed as decrease in biotin-11-dUTP incorporation using poly (A)/oligo(dT)15 as template/primer at 200 uM after 1 hr by ELISA
Outline: (§2)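 Enzyme is DHBV polymerase from liver homogenate of infected ducklings. It was pelleted, and the 35% and 40% fractions of a sucrose density gradient were pooled and used at a "1/100" dilution of one liver's yield. Oligo(dT)15 primer is covalently immobilized on the plate. The mix contains 17.5 µg/ml poly(A), 8 µM dTTP, 2 µM biotin-11-dUTP, 5 mM DTT, 17 mM MgCl2, 65 µg/ml BSA, 50 mM Tris-HCl pH 8.3 and 75 mM KCl. Incubation is 1 h at 37 °C. After BSA blocking, streptavidin-alkaline phosphatase is added and PNPP signal is read after NaOH stop. Line 6 is tested at 100 µM and line 7 at 200 µM.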

[3] = (§3) Inhibition of DHBV DNA polymerase derived from infected duckling liver assessed as decrease in biotin-11-dUTP incorporation using poly (A)/oligo(dT)15 as template/primer after 1 hr by ELISA; parameters: species or system Duck hepatitis B virus; outline: as §2
[4] = Selectivity index, ratio of CC50 for human HepG2.2.15 cells to EC50 for HBV infected in human HepG2.2.15 cells; type: toxicity, cell-based; details: read-out: Ratio CC50/EC50
Outline: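 Selectivity index is calculated as CC50/EC50. CC50 comes from an MTT assay and EC50 from qRT-PCR of intracellular HBV DNA. Both use HepG2.2.15 cells dosed for two 72 h periods with a medium renewal between them.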

[5] = Cytotoxicity against human HepG2.2.15 cells […] by MTT assay; type: cell-based, HepG2 2.2.15
Outline: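 HepG2.2.15 cells were seeded at 2×10^5 cells/mL and dosed with graded compound concentrations after 24 h. Medium with compound was refreshed at 72 h, then cells were kept a further 72 h. MTT was added for 4 h, formazan was dissolved in DMSO and absorbance read at 490 nm. The value is CC50, the concentration giving 50% cytotoxicity.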

Duck hepatitis B virus [6] = experiment: Inhibition of DHBV DNA polymerase derived from infected duckling liver assessed as decrease in biotin-11-dUTP incorporation using poly (A)/oligo(dT)15 as template/primer at 100 uM after 1 hr by ELISA relative to control; outline: as §2
Hepatitis B virus [7] = experiment: Antiviral activity against HBV infected in human HepG2.2.15 cells assessed as inhibition of viral DNA levels at 20 uM […] by qRT-PCR analysis relative to control; type: functional; outline: as §1
Duck hepatitis B virus [8] = experiment: as §3; outline: as §2

Row | IC50 [3] [µM] | SMILES | selectivity ratio [4] | CC50 [5] [µM] | further results
1 | 42.8 | O=c1[nH]c(SCc2ccc([N+](=O)[O-])cc2)nc(Cc2ccccc2)c1I | 7 | 52.7 | –
2 | 71.9 | Cc1cc(C)cc(Cc2nc(SCCc3ccc([N+](=O)[O-])cc3)[nH]c(=O)c2I)c1 | 6.8 | 66.6 | –
3 | 33 | Cc1cc(C)cc(Cc2nc(SCc3ccc([N+](=O)[O-])cc3)[nH]c(=O)c2I)c1 | 5.9 | 39 | –
4 | 128 | N#Cc1ccc(CSc2nc(Cn3nnc4ccccc43)c(I)c(=O)[nH]2)cc1 | – | – | inhibition (Hepatitis B virus [1]): inactive
5 | > 200 | N#Cc1ccc(CSc2nc(C(=O)NCCCc3ccccc3)c(I)c(=O)[nH]2)cc1 | > 30 | > 50 | –
6 | 6.54 | O=C(O)P(=O)(O)O [FOSCARNET] | – | – | inhibition (Duck hepatitis B virus [8]): Dose-dependent effect
7 | 104 | O=c1[nH]c(SCc2ccc([N+](=O)[O-])cc2)nc(Cn2nnc3ccccc32)c1I | – | – | inhibition (Hepatitis B virus [1]): inactive

Second part, the compound before the results:

Row | SMILES | IC50 [3] [µM] | selectivity ratio [4] | CC50 [5] [µM] | further results
8 | N#Cc1ccc(CSc2nc(CN3CCCCC3)c(I)c(=O)[nH]2)cc1 | – | – | – | inhibition (Hepatitis B virus [1]): inactive; inhibition (Duck hepatitis B virus [2]): inactive
9 | N#Cc1ccc(CSc2nc(CN3CCc4ccccc4C3)c(I)c(=O)[nH]2)cc1 | 60.5 | – | – | –
10 | COC(=O)c1ccc(CSc2nc(Cc3cc(C)cc(C)c3)c(I)c(=O)[nH]2)cc1 | 38.8 | 5 | 64.8 | –
11 | Nc1ccn([C@H]2CS[C@@H](CO)O2)c(=O)n1 | – | > 164 | > 100 | –
12 | O=c1[nH]c(SCc2ccc([N+](=O)[O-])cc2)nc(Cc2cc(F)cc(F)c2)c1I | 29.5 | > 16 | > 100 | –
13 | Cc1cc(C)cc(Cc2nc(SCc3ccc(C#N)cc3)[nH]c(=O)c2I)c1 | 35.6 | 6.1 | 43.2 | –
14 | N#Cc1ccc(CSc2nc(C(=O)N3CCCc4ccccc43)c(I)c(=O)[nH]2)cc1 | > 200 | > 62 | > 100 | –
15 | O=c1cc(Cc2cc(F)cc(F)c2)nc(SCc2ccc([N+](=O)[O-])cc2)[nH]1 | – | – | – | inhibition (Duck hepatitis B virus [6]): 16.1%; inhibition at 20 µM (Hepatitis B virus [7]): 32.9%
16 | COC(=O)c1ccc(CSc2nc(Cc3cc(C)cc(C)c3)cc(=O)[nH]2)cc1 | – | – | – | inhibition (Duck hepatitis B virus [6]): 3.66%; inhibition at 20 µM (Hepatitis B virus [7]): 13.3%
17 | Cc1cc(C)cc(Cc2nc(SCCOc3ccc([N+](=O)[O-])cc3)[nH]c(=O)c2I)c1 | 56 | 14 | 96.6 | –
18 | CN1CCN(C(=O)c2nc(SCc3ccc(C#N)cc3)[nH]c(=O)c2I)CC1 | – | > 38 | > 100 | inhibition (Duck hepatitis B virus [2]): inactive
19 | CC(=O)c1ccc(CSc2nc(Cc3cc(C)cc(C)c3)c(I)c(=O)[nH]2)cc1 | 42.9 | 6.4 | 78.3 | –
